What was measured:
Rattus norvegicus [1] = test: Antihypertensive effects in conscious, unrestrained, spontaneously hypertensive rats after 100 mg/kg p.o. administration.; assay type: functional; details: route oral
Procedure, shortened: (§1)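 SHR housed singly with free access to tap water, overnight recovery before testing. Compound suspended in 1% methylcellulose, given once ip at 30 mg/kg or by oral gavage at 100 mg/kg (n = 3); concurrent controls (n = 3) got 1 mL vehicle by same route. MAP recorded continuously 24 h; value is maximum change from concurrent control, mean ± SEM.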

Rattus norvegicus [2] = test: Antihypertensive effects in conscious, unrestrained, spontaneously hypertensive rats after 30 mg/kg i.p. administration.; assay type: functional; details: route intraperitoneal; procedure, shortened: as §1
Rattus norvegicus [3] = test: Total antihypertensive activity was obtained from the area between compound and control MAP (mean arterial pressure) curves, after (ip) 30 mg/kg administration in spontaneously hypertensive rats (SHR).; assay type: functional, Artery
Procedure, shortened: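 SHR dosed once ip at 30 mg/kg in 1% methylcellulose suspension (n = 3), with vehicle-dosed concurrent controls (n = 3). MAP recorded continuously over 24 h; time points 0, 0.25, 0.5, 1, 2, 4, 6, 12, 18 and 24 h used. Value is area between drug and control MAP curves, in mmHg × h.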

CNC(=O)N1C=CC(C)(C)C=C1
Max change in blood pressure (Rattus norvegicus [1]): -41 mmHg
Max change in blood pressure (Rattus norvegicus [2]): -34 mmHg

COC(=O)CCN1C=CC(C)(C)C=C1
Max change in blood pressure (Rattus norvegicus [1]): -19 mmHg
Max change in blood pressure (Rattus norvegicus [2]): -71 mmHg
Activity (Rattus norvegicus [3]): 1360 mmHg·h

COc1ccc(CC(=O)N2C=CC(C)(C)C=C2)cc1OC
Max change in blood pressure (Rattus norvegicus [1]): 23 mmHg
Max change in blood pressure (Rattus norvegicus [2]): -21 mmHg

CN(C)CC(=O)N1C=CC(c2ccccc2)(c2ccccc2)C=C1.Cl
Max change in blood pressure (Rattus norvegicus [1]): -12 mmHg
Max change in blood pressure (Rattus norvegicus [2]): -29 mmHg
Antihypertensive activity (Rattus norvegicus [3]): 362 mmHg·h

CC1(C)C=CN(C(=O)c2ccc[nH]2)C=C1
Max change in blood pressure (Rattus norvegicus [1]): -7 mmHg
Max change in blood pressure (Rattus norvegicus [2]): 6 mmHg

Cc1csc(N2C=CC(C)(C)C=C2)n1
Max change in blood pressure (Rattus norvegicus [1]): -21 mmHg
Max change in blood pressure (Rattus norvegicus [2]): 14 mmHg

CN(C)CC(=O)N1C=CC(C)(C)C=C1.O=C(O)/C=C\C(=O)O
Max change in blood pressure (Rattus norvegicus [1]): -39 mmHg
Max change in blood pressure (Rattus norvegicus [2]): -52 mmHg
Activity (Rattus norvegicus [3]): 132 mmHg·h

CNC(=O)N1C=CC(c2ccccc2)(c2ccccc2)C=C1
Max change in blood pressure (Rattus norvegicus [1]): -11 mmHg
Max change in blood pressure (Rattus norvegicus [2]): 17 mmHg

COC(=O)CCCN1C=CC(c2ccc(OC)cc2)(c2ccc(OC)cc2)C=C1
Max change in blood pressure (Rattus norvegicus [1]): -21 mmHg
Max change in blood pressure (Rattus norvegicus [2]): 11 mmHg

CC1(C)C=CN(C(=O)c2ccccc2)C=C1
Max change in blood pressure (Rattus norvegicus [1]): -27 mmHg
Max change in blood pressure (Rattus norvegicus [2]): -21 mmHg
Antihypertensive activity (Rattus norvegicus [3]): 210 mmHg·h

COC(=O)CCCCN1C=CC(C)(C)C=C1
Max change in blood pressure (Rattus norvegicus [1]): -11 mmHg
Max change in blood pressure (Rattus norvegicus [2]): -58 mmHg
Activity (Rattus norvegicus [3]): 943 mmHg·h

COC(=O)C1=C(C)NC(C)=C(C(=O)OC)C1c1ccccc1[N+](=O)[O-] [NIFEDIPINE]
Max change in blood pressure (Rattus norvegicus [1]): -68 mmHg
Max change in blood pressure (Rattus norvegicus [2]): -71 mmHg

CC1(C)C=CN(C(=O)C(c2ccccc2)c2ccccc2)C=C1
Max change in blood pressure (Rattus norvegicus [1]): -6 mmHg
Max change in blood pressure (Rattus norvegicus [2]): -9 mmHg

COc1ccc(CCN2C=CC(c3ccccc3)(c3ccccc3)C=C2)cc1OC
Max change in blood pressure (Rattus norvegicus [1]): -7 mmHg
Max change in blood pressure (Rattus norvegicus [2]): -7 mmHg

CC1(C)C=CN(C(=O)Nc2ccccc2)C=C1
Max change in blood pressure (Rattus norvegicus [1]): -15 mmHg
Max change in blood pressure (Rattus norvegicus [2]): -24 mmHg

COC(=O)CCCN1C=CC(C)(C)C=C1
Max change in blood pressure (Rattus norvegicus [1]): -45 mmHg
Max change in blood pressure (Rattus norvegicus [2]): -42 mmHg
Activity (Rattus norvegicus [3]): 696 mmHg·h

CN(C)CCN1C=CC(C)(C)C=C1
Max change in blood pressure (Rattus norvegicus [1]): -10 mmHg
Max change in blood pressure (Rattus norvegicus [2]): -32 mmHg
Antihypertensive activity (Rattus norvegicus [3]): 281 mmHg·h

CC1(C)C=CN(/C(=N/c2ccccc2)N2CCCC2)C=C1.O=C(O)/C=C\C(=O)O
Max change in blood pressure (Rattus norvegicus [1]): 19 mmHg
Max change in blood pressure (Rattus norvegicus [2]): 27 mmHg

O=C(c1ccccc1)N1C=CC(c2ccccc2)(c2ccccc2)C=C1
Max change in blood pressure (Rattus norvegicus [1]): 12 mmHg
Max change in blood pressure (Rattus norvegicus [2]): 11 mmHg

CC1(C)C=CN(C(=O)c2cccnc2)C=C1
Max change in blood pressure (Rattus norvegicus [1]): -26 mmHg
Max change in blood pressure (Rattus norvegicus [2]): -19 mmHg
Antihypertensive activity (Rattus norvegicus [3]): 291 mmHg·h

CN(C)CCN1C=CC(c2ccccc2)(c2ccccc2)C=C1
Max change in blood pressure (Rattus norvegicus [1]): -14 mmHg
Max change in blood pressure (Rattus norvegicus [2]): -30 mmHg

From ChEMBL document CHEMBL1124938, “Antihypertensive dihydropyridines with 1,4,4-trisubstitution” (1990)
